Source: ChEMBL document CHEMBL1926569, “Novel (E)-1-(4-methyl-2-(alkylamino)thiazol-5-yl)-3-arylprop-2-en-1-ones as potent antimicrobial agents” (2011)
Converted amounts (≈) assume the structure as drawn.

Tests used:
Talaromyces funiculosus [1] = experiment: Ratio of bifonazole to compound for Penicillium funiculosum ATCC 36839; format: functional
Aspergillus flavus [2] = experiment: Antifungal activity against Aspergillus flavus ATCC 9643 incubated for 72 hrs followed by serial sub-cultivation for 72 hrs by serial dilution technique; format: functional; conditions: ATCC 9643, 72 h
Procedure, shortened: (§1)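 MFC: material from 72 h malt broth microdilution wells was serially sub-cultured into fresh broth plates and incubated a further 72 h at 28 °C. Fungicidal concentration is taken from growth after sub-culture. Duplicate, repeated three times.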

Aspergillus ochraceus [3] = experiment: Ratio of bifonazole to compound for Aspergillus ochraceus ATCC 12066; format: functional
Aspergillus ochraceus [4] = experiment: Antifungal activity against Aspergillus ochraceus ATCC 12066 after 72 hrs by serial dilution technique; format: functional; conditions: ATCC 12066, 72 h
Procedure, shortened: (§2)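 Modified microdilution in 96-well plates. Fungi were kept on malt agar at 4 °C. Spores were washed off in sterile 0.85% saline with 0.1% Tween 80. Compounds were dissolved at 1 mg/ml in 5% DMSO with 0.1% Tween 80 and added to malt broth with inoculum. Plates were shaken at 160 rpm for 72 h at 28 °C. Duplicate, repeated three times.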

Escherichia coli [5] = experiment: Antibacterial activity against Escherichia coli ATCC 35210 incubated for 24 hrs followed by serial sub-cultivation for 24 hrs by microdilution; format: functional; conditions: ATCC 35210, 24 h
Procedure, shortened: (§3)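 MBC: after the 24 h LB broth microdilution (1.0 × 10⁴ CFU per well, 160 rpm), wells were serially sub-cultured into fresh broth plates and incubated a further 24 h. MBC is the lowest concentration with no visible growth, taken as 99.5% killing of the original inoculum. Duplicate, repeated three times.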

Staphylococcus aureus [6] = experiment: Antibacterial activity against Staphylococcus aureus ATCC 6538 after 24 hrs by microdilution method; format: functional; conditions: ATCC 6538, 24 h
Procedure, shortened: (§4)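 Broth microdilution in 96-well plates. Bacterial suspensions were adjusted in sterile saline to 1.0 × 10⁵ CFU/ml, prepared daily and kept at 4 °C. Compound was added to LB broth with 1.0 × 10⁴ CFU per well and shaken at 160 rpm for 24 h at […] (so in the source). MIC is the lowest concentration with no visible growth under a binocular microscope. OD655 was also read. Duplicate, repeated three times.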

Candida albicans [7] = experiment: Ratio of ketoconazole to compound for Candida albicans isolated from human; format: functional
Aspergillus fumigatus [8] = experiment: Ratio of ketoconazole to compound for Aspergillus fumigatus isolated from human; format: functional
Candida albicans [9] = experiment: Ratio of bifonazole to compound for Candida albicans isolated from human; format: functional
Listeria monocytogenes [10] = experiment: Antibacterial activity against Listeria monocytogenes NCTC 7973 incubated for 24 hrs followed by serial sub-cultivation for 24 hrs by microdilution; format: functional; conditions: NCTC 7973, 24 h; procedure, shortened: as §3
Listeria monocytogenes [11] = experiment: Antibacterial activity against Listeria monocytogenes NCTC 7973 after 24 hrs by microdilution method; format: functional; conditions: NCTC 7973, 24 h; procedure, shortened: as §4
Micrococcus flavus [12] = experiment: Antibacterial activity against Micrococcus flavus ATCC 10240 incubated for 24 hrs followed by serial sub-cultivation for 24 hrs by microdilution; format: functional; conditions: ATCC 10240, 24 h; procedure, shortened: as §3
Aspergillus niger [13] = experiment: Antifungal activity against Aspergillus niger ATCC 6275 after 72 hrs by serial dilution technique; format: functional; conditions: ATCC 6275, 72 h; procedure, shortened: as §2
Aspergillus niger [14] = experiment: Antifungal activity against Aspergillus niger ATCC 6275 incubated for 72 hrs followed by serial sub-cultivation for 72 hrs by serial dilution technique; format: functional; conditions: ATCC 6275, 72 h; procedure, shortened: as §1
Penicillium ochrochloron [15] = experiment: Antifungal activity against Penicillium ochrochloron ATCC 9112 incubated for 72 hrs followed by serial sub-cultivation for 72 hrs by serial dilution technique; format: functional; conditions: ATCC 9112, 72 h; procedure, shortened: as §1
Aspergillus flavus [16] = experiment: Antifungal activity against Aspergillus flavus ATCC 9643 after 72 hrs by serial dilution technique; format: functional; conditions: ATCC 9643, 72 h; procedure, shortened: as §2
Talaromyces funiculosus [17] = experiment: Antifungal activity against Penicillium funiculosum ATCC 36839 after 72 hrs by serial dilution technique; format: functional; conditions: ATCC 36839, 72 h; procedure, shortened: as §2
Escherichia coli [18] = experiment: Antibacterial activity against Escherichia coli ATCC 35210 after 24 hrs by microdilution method; format: functional; conditions: ATCC 35210, 24 h; procedure, shortened: as §4
Enterococcus faecalis [19] = experiment: Antibacterial activity against Enterococcus faecalis isolated from human after 24 hrs by microdilution method; format: functional; procedure, shortened: as §4
Talaromyces funiculosus [20] = experiment: Antifungal activity against Penicillium funiculosum ATCC 36839 incubated for 72 hrs followed by serial sub-cultivation for 72 hrs by serial dilution technique; format: functional; conditions: ATCC 36839, 72 h; procedure, shortened: as §1
Pseudomonas aeruginosa [21] = experiment: Antibacterial activity against Pseudomonas aeruginosa ATCC 27853 incubated for 24 hrs followed by serial sub-cultivation for 24 hrs by microdilution; format: functional; conditions: ATCC 27853, 24 h; procedure, shortened: as §3
Trichoderma viride [22] = experiment: Ratio of bifonazole to compound for Trichoderma viride IAM 5061; format: functional
Enterococcus faecalis [23] = experiment: Antibacterial activity against Enterococcus faecalis isolated from human incubated for 24 hrs followed by serial sub-cultivation for 24 hrs by microdilution; format: functional; procedure, shortened: as §3
Candida albicans [24] = experiment: Antifungal activity against Candida albicans isolated from human after 72 hrs by serial dilution technique; format: functional; procedure, shortened: as §2
Micrococcus flavus [25] = experiment: Antibacterial activity against Micrococcus flavus ATCC 10240 after 24 hrs by microdilution method; format: functional; conditions: ATCC 10240, 24 h; procedure, shortened: as §4
Aspergillus ochraceus [26] = experiment: Antifungal activity against Aspergillus ochraceus ATCC 12066 incubated for 72 hrs followed by serial sub-cultivation for 72 hrs by serial dilution technique; format: functional; conditions: ATCC 12066, 72 h; procedure, shortened: as §1
Trichoderma viride [27] = experiment: Antifungal activity against Trichoderma viride IAM 5061 incubated for 72 hrs followed by serial sub-cultivation for 72 hrs by serial dilution technique; format: functional; conditions: IAM 5061, 72 h; procedure, shortened: as §1
Pseudomonas aeruginosa [28] = experiment: Ratio of ampicillin MIC to compound MIC for Pseudomonas aeruginosa ATCC 27853; format: functional
Aspergillus niger [29] = experiment: Ratio of bifonazole to compound for Aspergillus niger ATCC 6275; format: functional
Penicillium ochrochloron [30] = experiment: Ratio of ketoconazole to compound for Penicillium ochrochloron ATCC 9112; format: functional
Trichoderma viride [31] = experiment: Antifungal activity against Trichoderma viride IAM 5061 after 72 hrs by serial dilution technique; format: functional; conditions: IAM 5061, 72 h; procedure, shortened: as §2
Candida albicans [32] = experiment: Antifungal activity against Candida albicans isolated from human incubated for 72 hrs followed by serial sub-cultivation for 72 hrs by serial dilution technique; format: functional; procedure, shortened: as §1
Bacillus cereus [33] = experiment: Antibacterial activity against clinical isolate of Bacillus cereus incubated for 24 hrs followed by serial sub-cultivation for 24 hrs by microdilution; format: functional; procedure, shortened: as §3
Pseudomonas aeruginosa [34] = experiment: Antibacterial activity against Pseudomonas aeruginosa ATCC 27853 after 24 hrs by microdilution method; format: functional; conditions: ATCC 27853, 24 h; procedure, shortened: as §4
Aspergillus ochraceus [35] = experiment: Ratio of ketoconazole to compound for Aspergillus ochraceus ATCC 12066; format: functional
Bacillus cereus [36] = experiment: Antibacterial activity against clinical isolate of Bacillus cereus after 24 hrs by microdilution method; format: functional; procedure, shortened: as §4
Staphylococcus aureus [37] = experiment: Antibacterial activity against Staphylococcus aureus ATCC 6538 incubated for 24 hrs followed by serial sub-cultivation for 24 hrs by microdilution method; format: functional; conditions: ATCC 6538, 24 h; procedure, shortened: as §3
Penicillium ochrochloron [38] = experiment: Antifungal activity against Penicillium ochrochloron ATCC 9112 after 72 hrs by serial dilution technique; format: functional; conditions: ATCC 9112, 72 h; procedure, shortened: as §2
Penicillium ochrochloron [39] = experiment: Ratio of bifonazole to compound for Penicillium ochrochloron ATCC 9112; format: functional
Salmonella typhimurium [40] = experiment: Antibacterial activity against Salmonella Typhimurium ATCC 13311 after 24 hrs by microdilution method; format: functional, Salmonella enterica subsp. enterica serovar Typhimurium; conditions: Salmonella enterica, ATCC 13311, 24 h; procedure, shortened: as §4
Salmonella typhimurium [41] = experiment: Antibacterial activity against Salmonella Typhimurium ATCC 13311 incubated for 24 hrs followed by serial sub-cultivation for 24 hrs by microdilution; format: functional, Salmonella enterica subsp. enterica serovar Typhimurium; conditions: Salmonella enterica, ATCC 13311, 24 h; procedure, shortened: as §3
Aspergillus ochraceus [42] = experiment: Antifungal activity against Aspergillus ochraceus after 72 hrs by serial dilution technique
Aspergillus fumigatus [43] = experiment: Antifungal activity against Aspergillus fumigatus isolated from human incubated for 72 hrs followed by serial sub-cultivation for 72 hrs by serial dilution technique; format: functional; procedure, shortened: as §1

Structure (SMILES): CCNc1nc(C)c(C(=O)/C=C/c2ccc(F)cc2)s1
- Ratio (Talaromyces funiculosus [1]): 10
- MFC (Aspergillus flavus [2]): 86.2 µM (≈ 25 µg/mL)
- Ratio (Aspergillus ochraceus [3]): 10
- MIC (Aspergillus ochraceus [4]): 68.9 µM (≈ 20 µg/mL)
- MBC (Escherichia coli [5]): 68.9 µM (≈ 20 µg/mL)
- MIC (Staphylococcus aureus [6]): 68.9 µM (≈ 20 µg/mL)
- Ratio (Candida albicans [7]): 10
- Ratio (Aspergillus fumigatus [8]): 10
- Ratio (Candida albicans [9]): 10
- MBC (Listeria monocytogenes [10]): 103 µM (≈ 30 µg/mL)
- MIC (Listeria monocytogenes [11]): 86.2 µM (≈ 25 µg/mL)
- MBC (Micrococcus flavus [12]): 68.9 µM (≈ 20 µg/mL)
- MIC (Aspergillus niger [13]): 34.5 µM (≈ 10 µg/mL)
- MFC (Aspergillus niger [14]): 51.7 µM (≈ 15 µg/mL)
- MFC (Penicillium ochrochloron [15]): 86.2 µM (≈ 25 µg/mL)
- MIC (Aspergillus flavus [16]): 68.9 µM (≈ 20 µg/mL)
- MIC (Talaromyces funiculosus [17]): 34.5 µM (≈ 10 µg/mL)
- MIC (Escherichia coli [18]): 51.7 µM (≈ 15 µg/mL)
- MIC (Enterococcus faecalis [19]): 51.7 µM (≈ 15 µg/mL)
- MFC (Talaromyces funiculosus [20]): 68.9 µM (≈ 20 µg/mL)
- MBC (Pseudomonas aeruginosa [21]): 68.9 µM (≈ 20 µg/mL)
- Ratio (Trichoderma viride [22]): 10
- MBC (Enterococcus faecalis [23]): 68.9 µM (≈ 20 µg/mL)
- MIC (Candida albicans [24]): 34.5 µM (≈ 10 µg/mL)
- MIC (Micrococcus flavus [25]): 51.7 µM (≈ 15 µg/mL)
- MFC (Aspergillus ochraceus [26]): 86.2 µM (≈ 25 µg/mL)
- MFC (Trichoderma viride [27]): 68.9 µM (≈ 20 µg/mL)
- Ratio (Pseudomonas aeruginosa [28]): 10
- Ratio (Aspergillus niger [29]): 10
- Ratio (Penicillium ochrochloron [30]): 10
- MIC (Trichoderma viride [31]): 34.5 µM (≈ 10 µg/mL)
- MFC (Candida albicans [32]): 68.9 µM (≈ 20 µg/mL)
- MBC (Bacillus cereus [33]): 86.2 µM (≈ 25 µg/mL)
- MIC (Pseudomonas aeruginosa [34]): 68.9 µM (≈ 20 µg/mL)
- Ratio (Aspergillus ochraceus [35]): 10
- MIC (Bacillus cereus [36]): 86.2 µM (≈ 25 µg/mL)
- MBC (Staphylococcus aureus [37]): 68.9 µM (≈ 20 µg/mL)
- MIC (Penicillium ochrochloron [38]): 68.9 µM (≈ 20 µg/mL)
- Ratio (Penicillium ochrochloron [39]): 10
- MIC (Salmonella typhimurium [40]): 51.7 µM (≈ 15 µg/mL)
- MBC (Salmonella typhimurium [41]): 51.7 µM (≈ 15 µg/mL)
- MIC (Aspergillus ochraceus [42]): 51.7 µM (≈ 15 µg/mL)
- MFC (Aspergillus fumigatus [43]): 68.9 µM (≈ 20 µg/mL)
